Measurements as given in ChEMBL document CHEMBL2163276, “A peptide nucleic acid-aminosugar conjugate targeting transactivation response element of HIV-1 RNA genome shows a high bioavailability in human cells and strongly inhibits tat-mediated transactivation of HIV-1 transcription” (J Med Chem, 2012).
Calls of active or inactive are those of the source. The rule behind the calls is not given here.

Columns and labels:
[1] = system: Nucleic Acid; experiment: Inhibition of HIV1 transactivation response element RNA-mediated LTR expression transfected in human CEM cells coexpressing CMV-Tat at 1 and 2 uM after 24 hrs by luciferase reporter gene assay; type: cell-based; conditions: Human immunodeficiency virus 1; CCRF-CEM
Procedure, shortened: (§1)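 CEM cells (0.5×10^6/well) transfected with pHIV-1 LTR-Luc (2 µg) and pRL-SV40 (500 ng), with or without pCMV-Tat (2 µg). Conjugates added 2 h later, and cells grown in RPMI/10% FBS at 37 °C. At 24 h, dual-luciferase read-out; firefly normalised to Renilla and expressed as % of untreated cells. Mean ± SEM of two independent experiments.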

[2] = system: CCRF-CEM; experiment: Cellular uptake in human CEM cells at 2 uM after overnight incubation; type: ADME, cell-based
[3] = system: CCRF-CEM; experiment: Cellular uptake in human CEM cells at 1 uM after 12 hrs by confocal microscopic analysis; type: ADME, cell-based
Procedure, shortened: (§2)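 CEM cells incubated 12 h with FITC-labelled conjugate (0.5 and 1 µM) or with 1 µM FITC-labelled naked PNA. Cells then washed, nuclei DAPI-stained, and imaged by confocal microscopy with FITC read at 488 nm.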

[4] = Cellular uptake in human Huh7.5 cells at 1 uM after 10 hrs by DAPI/WGA-Rhodamine-staining based confocal microscopic analysis in presence of chloroquine; type: ADME, cell-based; conditions: huh-7, 10 h
Procedure, shortened: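 Huh7.5 cells incubated with 1 µM FITC-labelled conjugate, with or without the endosome disruptor chloroquine, for 10 h. Cells then PBS-washed, fixed in 4% paraformaldehyde, stained with WGA-rhodamine (membrane glycoproteins) and DAPI (nuclei), and imaged by confocal microscopy, FITC at 488 nm.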

[5] = system: CCRF-CEM; experiment: Cellular uptake in human CEM cells at 0.5 uM after 12 hrs by confocal microscopic analysis; type: ADME, cell-based; procedure, shortened: as §2
[6] = Cytotoxicity against human CEM cells assessed as cell viability at 0.2 to 1 uM by propidium iodide-staining based flow cytometric analysis; conditions: CCRF-CEM cells, read-out: Activity
Procedure, shortened: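 CEM cells exposed to labelled conjugate at 0.2–1 µM under uptake-assay conditions. Viability scored by propidium iodide exclusion during flow cytometry.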

[7] = system: CCRF-CEM; experiment: Cellular uptake in human CEM cells up to 14 hrs by FACS analysis at 4 degC; type: ADME, cell-based
Procedure, shortened: (§3)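 CEM cells taken in log phase and resuspended at 0.5×10^6 cells/mL in RPMI with 2% FBS, preincubated 30 min at 37 °C. Fluorescein-labelled conjugate added at 50 nM–1 µM and incubated. Cells harvested at 30 min, 3 h and 14 h, washed in PBS and scored for FITC-positive cells by FACScan, with propidium iodide (1 µg/mL) to exclude dead cells.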

[8] = system: CCRF-CEM; experiment: Cellular uptake in human CEM cells up to 14 hrs by FACS analysis at 37 degC; type: ADME, cell-based; procedure, shortened: as §3
[9] = system: CCRF-CEM; experiment: Cellular uptake in human CEM cells at 0.3 uM within 14 hrs by FACS analysis; type: ADME, cell-based; procedure, shortened: as §3
[10] = system: CCRF-CEM; experiment: Cellular uptake in human CEM cells at 0.2 uM within 14 hrs by FACS analysis; type: ADME, cell-based; procedure, shortened: as §3
[11] = system: CCRF-CEM; experiment: Cellular uptake in human CEM cells at 0.2 uM within 30 mins by FACS analysis; type: ADME, cell-based; conditions: 0.5 h; procedure, shortened: as §3
[12] = system: CCRF-CEM; experiment: Cellular uptake in human CEM cells at 50 nM to 1 uM by FACS analysis; type: ADME, cell-based; conditions: 0.05 µM, TDE = time-dependent effect; procedure, shortened: as §3
[13] = system: CCRF-CEM; experiment: Cellular uptake in human CEM cells up to 14 hrs by FACS analysis; type: ADME, cell-based; procedure, shortened: as §3
[14] = system: CCRF-CEM; experiment: Cytotoxicity against human CEM cells assessed as inhibition of [3H]thymidine incorporation at 0.1 and 0.5 mM after 48 hrs by scintillation counting; type: cell-based
Procedure, shortened: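 CEM cells grown with conjugate (0.1 and 0.5 mM, dissolved in DMSO; final DMSO 5%) plus [methyl-3H]thymidine 5 µCi/mL for 48 h. Nucleic acids lysed with 1% NP-40, TCA-precipitated onto glass-fibre filters and scintillation counted. Results given as % of DMSO control, from three independent experiments.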

[15] = system: Nucleic Acid; experiment: Inhibition of transactivation response element RNA-mediated transcription in HIV1 pseudovirions infected in human CEM cells assessed as reduction in luciferase activity incubated 48 hrs post-infection measured after 72 hrs by reporter gene assay; type: cell-based
Procedure, shortened: (§4)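 CEM 12D7 cells (1×10^6 in 1 mL) infected 2 h with VSV-G-pseudotyped NL4-3.Luc.R-E- virions (14 ng p24), washed and cultured. Conjugate added 48 h post-infection. After 76 h, cells lysed and firefly luciferase measured; IC50 calculated. Mean of two independent experiments.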

[16] = system: Nucleic Acid; experiment: Inhibition of transactivation response element RNA-mediated transcription in HIV1 pseudovirions infected in human CEM cells assessed as reduction in luciferase activity at 800 nM incubated 48 hrs post-infection measured after 72 hrs by reporter gene assay; type: cell-based; conditions: Human immunodeficiency virus 1, CCRF-CEM; procedure, shortened: as §4
[17] = system: Nucleic Acid; experiment: Effect on HIV1 transactivation response element RNA-mediated LTR expression transfected in human CEM cells at 0.1 to 2 uM after 24 hrs by luciferase reporter gene assay; type: cell-based; conditions: Human immunodeficiency virus 1, CCRF-CEM; procedure, shortened: as §1
[18] = system: Nucleic Acid; experiment: Inhibition of HIV1 transactivation response element RNA-mediated LTR expression transfected in human CEM cells coexpressing CMV-Tat at 0.1 to 2 uM after 24 hrs by luciferase reporter gene assay; type: cell-based; conditions: Human immunodeficiency virus 1, CCRF-CEM; procedure, shortened: as §1
[19] = system: Nucleic Acid; experiment: Inhibition of HIV1 transactivation response element RNA-mediated LTR expression transfected in human CEM cells coexpressing CMV-Tat at 1 uM after 24 hrs by luciferase reporter gene assay; type: cell-based; conditions: Human immunodeficiency virus 1, CCRF-CEM; procedure, shortened: as §1
[20] = system: Nucleic Acid; experiment: Induction of HIV1 transactivation response element RNA cleavage; type: nucleic-acid assay; conditions: Human immunodeficiency virus 1
[21] = system: Nucleic Acid; experiment: Induction of HIV1 transactivation response element RNA cleavage in presence of metal ion; type: nucleic-acid assay; conditions: Human immunodeficiency virus 1
[22] = system: Nucleic Acid; experiment: Binding affinity to HIV1 32-P labeled transactivation response element RNA at compound:RNA ratio of 1:1 after 1 hr by gel mobility shift assay; type: nucleic-acid assay; conditions: Human immunodeficiency virus 1
Procedure, shortened: (§5)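 10 nM 32P-labelled 82-nt TAR RNA run-off transcript (T7) incubated with conjugate in 50 mM Tris-HCl pH 7.8, 60 mM KCl, 5 mM MgCl2, 1 h at room temperature. Molar ratios of conjugate to RNA were 0–5.0. Samples were run on native 8% polyacrylamide gel in TBE, 100 V, 4 h, room temperature, then PhosphorImager read-out.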

[23] = system: Nucleic Acid; experiment: Binding affinity to HIV1 32-P labeled transactivation response element RNA assessed as gel mobility shift at compound:RNA ratio of 0.5:1 after 1 hr by gel mobility shift assay; type: nucleic-acid assay; conditions: Human immunodeficiency virus 1; procedure, shortened: as §5
[24] = Chemical stability of the compound in aqueous HCl solution after 3 days by HPLC analysis; type: physicochemical; conditions: buffer, 72 h
Procedure, shortened: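 Conjugate held in 0.1 M aqueous HCl at 37 °C for 3 days. HPLC retention time compared with untreated sample.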

[25] = Human immunodeficiency virus 1, CCRF-CEM

Cc1cn(CC(=O)N(CCNC(=O)CN(CCNC(=O)CN(CCNC(=O)CN(CCNC(=O)CN(CCNC(=O)CN(CCNC(=O)CN(CCNC(=O)CN(CCNC(=O)CN(CCNC(=O)CN(CCNC(=O)CN(CCNC(=O)CN(CCNC(=O)CN(CCNC(=O)CN(CCNC(=O)CN(CCNC(=O)CN(CCN)C(=O)Cn2cc(C)c(=O)[nH]c2=O)C(=O)Cn2ccc(N)nc2=O)C(=O)Cn2ccc(N)nc2=O)C(=O)Cn2ccc(N)nc2=O)C(=O)Cn2cnc3c(N)ncnc32)C(=O)Cn2cnc3c(=O)[nH]c(N)nc32)C(=O)Cn2cnc3c(=O)[nH]c(N)nc32)C(=O)Cn2ccc(N)nc2=O)C(=O)Cn2cc(C)c(=O)[nH]c2=O)C(=O)Cn2ccc(N)nc2=O)C(=O)Cn2cnc3c(N)ncnc32)C(=O)Cn2cnc3c(=O)[nH]c(N)nc32)C(=O)Cn2cnc3c(N)ncnc32)C(=O)Cn2cc(C)c(=O)[nH]c2=O)C(=O)Cn2ccc(N)nc2=O)CC(N)=O)c(=O)[nH]c1=O
inhibition [1]: inactive

Cc1cn(CC(=O)N(CCNC(=O)CN(CCNC(=O)CN(CCNC(=O)CN(CCNC(=O)CN(CCNC(=O)CN(CCNC(=O)CN(CCNC(=O)CN(CCNC(=O)CN(CCNC(=O)CN(CCNC(=O)CN(CCNC(=O)CN(CCNC(=O)CN(CCNC(=O)CN(CCNC(=O)CN(CCNC(=O)CN(CCNC(=O)CCC(=O)NCCCCCCO[C@@H]2[C@@H](O)[C@H](N)C[C@H](N)[C@H]2O[C@H]2O[C@H](CN)[C@@H](O)[C@H](O)[C@H]2N)C(=O)Cn2cc(C)c(=O)[nH]c2=O)C(=O)Cn2ccc(N)nc2=O)C(=O)Cn2ccc(N)nc2=O)C(=O)Cn2ccc(N)nc2=O)C(=O)Cn2cnc3c(N)ncnc32)C(=O)Cn2cnc3c(=O)[nH]c(N)nc32)C(=O)Cn2cnc3c(=O)[nH]c(N)nc32)C(=O)Cn2ccc(N)nc2=O)C(=O)Cn2cc(C)c(=O)[nH]c2=O)C(=O)Cn2ccc(N)nc2=O)C(=O)Cn2cnc3c(N)ncnc32)C(=O)Cn2cnc3c(=O)[nH]c(N)nc32)C(=O)Cn2cnc3c(N)ncnc32)C(=O)Cn2cc(C)c(=O)[nH]c2=O)C(=O)Cn2ccc(N)nc2=O)CC(N)=O)c(=O)[nH]c1=O
Drug uptake [2]: 30%

Cc1cn(CC(=O)N(CCN)CC(=O)NCCN(CC(=O)NCCN(CC(=O)NCCN(CC(=O)NCCN(CC(=O)NCCN(CC(=O)NCCN(CC(=O)NCCN(CC(=O)NCCN(CC(=O)NCCN(CC(=O)NCCN(CC(=O)NCCN(CC(=O)NCCN(CC(=O)NCCN(CC(=O)NCCN(CC(=O)NCCN(CC(=O)N[C@@H](CCCCNC(=S)Nc2ccc(-c3c4ccc(=O)cc-4oc4cc(O)ccc34)c(C(=O)O)c2)C(N)=O)C(=O)Cn2cc(C)c(=O)[nH]c2=O)C(=O)Cn2ccc(N)nc2=O)C(=O)Cn2cc(C)c(=O)[nH]c2=O)C(=O)Cn2cnc3c(N)ncnc32)C(=O)Cn2cnc3c(=O)[nH]c(N)nc32)C(=O)Cn2cnc3c(N)ncnc32)C(=O)Cn2ccc(N)nc2=O)C(=O)Cn2cc(C)c(=O)[nH]c2=O)C(=O)Cn2ccc(N)nc2=O)C(=O)Cn2cnc3c(=O)[nH]c(N)nc32)C(=O)Cn2cnc3c(=O)[nH]c(N)nc32)C(=O)Cn2cnc3c(N)ncnc32)C(=O)Cn2ccc(N)nc2=O)C(=O)Cn2ccc(N)nc2=O)C(=O)Cn2ccc(N)nc2=O)c(=O)[nH]c1=O
Drug uptake [3]: Not Active

CO[C@H]1O[C@H](CN)[C@@H](OCCCCCC(=O)NCCN(CC(=O)NCCN(CC(=O)NCCN(CC(=O)NCCN(CC(=O)NCCN(CC(=O)NCCN(CC(=O)NCCN(CC(=O)NCCN(CC(=O)NCCN(CC(=O)NCCN(CC(=O)NCCN(CC(=O)NCCN(CC(=O)NCCN(CC(=O)NCCN(CC(=O)NCCN(CC(=O)NCCN(CC(=O)N[C@@H](CCCCNC(=S)Nc2ccc(-c3c4ccc(=O)cc-4oc4cc(O)ccc34)c(C(=O)O)c2)C(N)=O)C(=O)Cn2cc(C)c(=O)[nH]c2=O)C(=O)Cn2ccc(N)nc2=O)C(=O)Cn2cc(C)c(=O)[nH]c2=O)C(=O)Cn2cnc3c(N)ncnc32)C(=O)Cn2cnc3c(=O)[nH]c(N)nc32)C(=O)Cn2cnc3c(N)ncnc32)C(=O)Cn2ccc(N)nc2=O)C(=O)Cn2cc(C)c(=O)[nH]c2=O)C(=O)Cn2ccc(N)nc2=O)C(=O)Cn2cnc3c(=O)[nH]c(N)nc32)C(=O)Cn2cnc3c(=O)[nH]c(N)nc32)C(=O)Cn2cnc3c(N)ncnc32)C(=O)Cn2ccc(N)nc2=O)C(=O)Cn2ccc(N)nc2=O)C(=O)Cn2ccc(N)nc2=O)C(=O)Cn2cc(C)c(=O)[nH]c2=O)[C@H](O)[C@H]1N
Drug uptake [4]: Active | Drug uptake [3]: 99% | Drug uptake [5]: 90% | viability at 1 µM [6]: > 95% | Drug uptake [7]: Active | Drug uptake [8]: Active | Drug uptake [9]: 100% | Drug uptake [10]: 85% | Drug uptake [11]: 10% | Drug uptake [12]: tde | Drug uptake [13]: Dose-dependent effect

CO[C@H]1O[C@H](CN)[C@@H](OCCCCCC(=O)NCCN(CC(=O)NCCN(CC(=O)NCCN(CC(=O)NCCN(CC(=O)NCCN(CC(=O)NCCN(CC(=O)NCCN(CC(=O)NCCN(CC(=O)NCCN(CC(=O)NCCN(CC(=O)NCCN(CC(=O)NCCN(CC(=O)NCCN(CC(=O)NCCN(CC(=O)NCCN(CC(=O)NCCN(CC(N)=O)C(=O)Cn2cc(C)c(=O)[nH]c2=O)C(=O)Cn2ccc(N)nc2=O)C(=O)Cn2cc(C)c(=O)[nH]c2=O)C(=O)Cn2cnc3c(N)ncnc32)C(=O)Cn2cnc3c(=O)[nH]c(N)nc32)C(=O)Cn2cnc3c(N)ncnc32)C(=O)Cn2ccc(N)nc2=O)C(=O)Cn2cc(C)c(=O)[nH]c2=O)C(=O)Cn2ccc(N)nc2=O)C(=O)Cn2cnc3c(=O)[nH]c(N)nc32)C(=O)Cn2cnc3c(=O)[nH]c(N)nc32)C(=O)Cn2cnc3c(N)ncnc32)C(=O)Cn2ccc(N)nc2=O)C(=O)Cn2ccc(N)nc2=O)C(=O)Cn2ccc(N)nc2=O)C(=O)Cn2cc(C)c(=O)[nH]c2=O)[C@H](O)[C@H]1N
Activity [14]: Non-toxic | IC50 [15, 25]: 800 nM | inhibition [15, 25]: Dose-dependent effect | inhibition [16]: 50% | Activity [17]: inactive | inhibition [18]: Active | inhibition [19]: 75% | Activity [20]: inactive | Activity [21]: inactive | Activity [22]: Active | Activity [23]: 50% | Stability [24]: Stable
